Test results: ChEMBL document CHEMBL3046176, “Synthesis, crystal structure, and biological activities of 2-cyanoacrylates containing furan or tetrahydrofuran moieties” (2007)

How the values were obtained:
Type in all cases: functional
[1] = test system: Botryosphaeria berengeriana; experiment: Antifungal activity against Botryosphaeria berengeriana assessed as inhibition of mycelium growth at 50 mg/L at 26 degC measured after 72 hr
Outline: (§1)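 Mycelium growth assay on agar. 1 mL test solution (50 mg/L) was poured into a 9 cm plate with 9 mL agar medium. Controls used sterile water in its place. A 4 mm plug from the margin of an actively growing colony was placed in the centre and incubated at 26 °C. Hyphal diameter was measured over 72 h, in triplicate. Inhibition % = (control diameter − treated diameter)/control diameter.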

Medicago sativa [2] = experiment: Herbicidal activity against Medicago sativa (alfalfa) assessed as herbicidal damage at 1.5 kg/ha measured after preemergence treatment; settings: pre-emergence
Outline: (§2)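 Seeds were sown in 6 cm boxes of artificial mixed soil, covered with plastic film until emergence, and grown in a greenhouse. Sprays were applied right after sowing (preemergence) or after the first true leaf expanded (postemergence). Controls received the same amount of water/DMF/Tween 20. Above-ground fresh weight was taken 10 days after treatment, in triplicate, as % damage versus control.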

Digitaria sanguinalis [3] = experiment: Herbicidal activity against hairy crabgrass Digitaria sanguinalis (hairy crabgrass) assessed as herbicidal damage at 1.5 kg/ha measured after postemergence treatment; settings: post-emergence; outline: as §2
Brassica napus [4] = experiment: Herbicidal activity against rape Brassica napus (oilseed rape) assessed as herbicidal damage at 1.5 kg/ha measured after postemergence treatment; settings: post-emergence; outline: as §2
Fusarium graminearum = experiment: Antifungal activity against Fusarium graminearum assessed as inhibition of mycelium growth at 50 mg/L at 26 degC measured after 72 hr
Outline: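 Mycelium growth test on agar plates: 1 mL test solution (50 mg/L) mixed with 9 mL agar medium; sterile water in place of test solution for controls. 4 mm inocula cut from margins of actively growing colonies, placed at plate centre, incubated at 26 °C; mycelium diameter measured over 72 h. Inhibition % from mean hyphal diameter against control. Triplicate.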

Brassica napus [5] = experiment: Herbicidal activity against rape Brassica napus (oilseed rape) assessed as herbicidal damage at 1.5 kg/ha measured after preemergence treatment; settings: pre-emergence; outline: as §2
Mycosphaerella arachidis = experiment: Antifungal activity against Mycosphaerella arachidis assessed as inhibition of mycelium growth at 50 mg/L at 26 degC measured after 72 hr; outline: as §1
Alternaria solani = experiment: Antifungal activity against Alternaria solani assessed as inhibition of mycelium growth at 50 mg/L at 26 degC measured after 72 hr; outline: as §1
Digitaria sanguinalis [6] = experiment: Herbicidal activity against hairy crabgrass Digitaria sanguinalis (hairy crabgrass) assessed as herbicidal damage at 1.5 kg/ha measured after preemergence treatment; settings: pre-emergence; outline: as §2
Amaranthus retroflexus [7] = experiment: Herbicidal activity against Amaranthus retroflexus assessed as herbicidal damage at 1.5 kg/ha measured after preemergence treatment; settings: pre-emergence; outline: as §2
Tobacco mosaic virus = experiment: Antiviral activity against Tobacco mosaic virus (TMV) inoculated in fresh tobacco leaf at 100 mg/L by half-leaf method
Outline: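 Half-leaf method on tobacco leaves at the 5-6 growth stage. Leaves were inoculated with TMV by juice-leaf rubbing at 5.88 × 10-2 µg/mL and cut along the main vein. One half was immersed in test solution and the other in double distilled water for 20 min, then cultured at 25 °C for 72 h, in triplicate. Inhibition = 100(CK − A)/CK, from average lesion counts.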

Amaranthus retroflexus [8] = experiment: Herbicidal activity against Amaranthus retroflexus assessed as herbicidal damage at 1.5 kg/ha measured after postemergence treatment; settings: post-emergence; outline: as §2
Medicago sativa [9] = experiment: Herbicidal activity against Medicago sativa (alfalfa) assessed as herbicidal damage at 1.5 kg/ha measured after postemergence treatment; settings: post-emergence; outline: as §2
Cladosporium cucumerinum = experiment: Antifungal activity against Cladosporium cucumerinum assessed as inhibition of mycelium growth at 50 mg/L at 26 degC measured after 72 hr; outline: as §1
Cucumis sativus = experiment: Plant growth regulatory activity in Cucumis sativus (cucumber) seed assessed as number of root at 10 mg/L at 26 degC measured after 5 days
Outline: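 Cucumber seeds were incubated at 26 °C in the dark for 72 h, then 10 cotyledons were excised and treated. Incubation continued at 26 °C in the dark for 5 days. Roots were counted, with water-only controls, in triplicate.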

CCOCCOC(=O)/C(C#N)=C(\NCC1CCOC1)C(C)C (centres undefined) showed an inhibition at 50 µg/mL [1] of 9.1%, an inhibition at 1500 g/ha (Medicago sativa [2]) of 2.3% and an inhibition at 1500 g/ha (Digitaria sanguinalis [3]) of 57.6%. The inhibition at 1500 g/ha (Brassica napus [4]) was 88.2%, the inhibition at 50 µg/mL (Fusarium graminearum) was 0% and the inhibition at 1500 g/ha (Brassica napus [5]) was 0%. The inhibition at 50 µg/mL (Mycosphaerella arachidis) was 17.9%, the inhibition at 50 µg/mL (Alternaria solani) was 0% and the inhibition at 1500 g/ha (Digitaria sanguinalis [6]) was 0%. It also gave an inhibition at 1500 g/ha (Amaranthus retroflexus [7]) of 12.6%, an Activity (Tobacco mosaic virus) of 4.9% and an inhibition at 1500 g/ha (Amaranthus retroflexus [8]) of 37.8%. For the same compound, the inhibition at 1500 g/ha (Medicago sativa [9]) was 41.3%, the inhibition at 50 µg/mL (Cladosporium cucumerinum) was 5.3% and the Activity (Cucumis sativus) was 14.4%.

CCOCCOC(=O)/C(C#N)=C(/NCC1CCCO1)SC (centres undefined) gave an inhibition at 50 µg/mL [1] of 4.5%, an inhibition at 1500 g/ha (Medicago sativa [2]) of 21.8% and an inhibition at 1500 g/ha (Digitaria sanguinalis [3]) of 0%. The inhibition at 1500 g/ha (Brassica napus [4]) was 47.5%, the inhibition at 50 µg/mL (Fusarium graminearum) was 40% and the inhibition at 1500 g/ha (Brassica napus [5]) was 0%. For the same compound, the inhibition at 50 µg/mL (Mycosphaerella arachidis) was 17.9%, the inhibition at 50 µg/mL (Alternaria solani) was 0% and the inhibition at 1500 g/ha (Digitaria sanguinalis [6]) was 35.7%. The inhibition at 1500 g/ha (Amaranthus retroflexus [7]) was 9.5%, the inhibition at 1500 g/ha (Amaranthus retroflexus [8]) was 37.8% and the inhibition at 1500 g/ha (Medicago sativa [9]) was 23.4%. The inhibition at 50 µg/mL (Cladosporium cucumerinum) was 34.2% and the Activity (Cucumis sativus) was -0.6%.

In the case of CCOCCOC(=O)/C(C#N)=C(/CC)NCC1CCOC1 (centres undefined), the inhibition at 50 µg/mL [1] is reported as 9.1%, the inhibition at 1500 g/ha (Medicago sativa [2]) is reported as 6% and the inhibition at 1500 g/ha (Digitaria sanguinalis [3]) is reported as 11.1%. The inhibition at 1500 g/ha (Brassica napus [4]) was 68%, the inhibition at 50 µg/mL (Fusarium graminearum) was 20% and the inhibition at 1500 g/ha (Brassica napus [5]) was 34.1%. For the same compound, the inhibition at 50 µg/mL (Mycosphaerella arachidis) was 39.3%, the inhibition at 50 µg/mL (Alternaria solani) was 17.9% and the inhibition at 1500 g/ha (Digitaria sanguinalis [6]) was 0%. For the same compound, the inhibition at 1500 g/ha (Amaranthus retroflexus [7]) was 4.2%, the Activity (Tobacco mosaic virus) was 7.2% and the inhibition at 1500 g/ha (Amaranthus retroflexus [8]) was 51.6%. For the same compound, the inhibition at 1500 g/ha (Medicago sativa [9]) was 25.7%, the inhibition at 50 µg/mL (Cladosporium cucumerinum) was 7.9% and the Activity (Cucumis sativus) was 41.5%.

With CCC/C(NCC1CCOC1)=C(\C#N)C(=O)OCCOCC (centres undefined) the inhibition at 50 µg/mL [1] was 27.3%, the inhibition at 1500 g/ha (Medicago sativa [2]) was 0% and the inhibition at 1500 g/ha (Digitaria sanguinalis [3]) was 1%. The inhibition at 1500 g/ha (Brassica napus [4]) was 58.8%, the inhibition at 50 µg/mL (Fusarium graminearum) was 0% and the inhibition at 1500 g/ha (Brassica napus [5]) was 0%. For the same compound, the inhibition at 50 µg/mL (Mycosphaerella arachidis) was 41.1%, the inhibition at 50 µg/mL (Alternaria solani) was 10.7% and the inhibition at 1500 g/ha (Digitaria sanguinalis [6]) was 0%. The inhibition at 1500 g/ha (Amaranthus retroflexus [7]) was 9.5%, the Activity (Tobacco mosaic virus) was 9.4% and the inhibition at 1500 g/ha (Amaranthus retroflexus [8]) was 8.1%. It also gave an inhibition at 1500 g/ha (Medicago sativa [9]) of 11.4%, an inhibition at 50 µg/mL (Cladosporium cucumerinum) of 21.1% and an Activity (Cucumis sativus) of 5.4%.

In the case of CCOCCOC(=O)/C(C#N)=C(/NCc1ccoc1)SC, the inhibition at 50 µg/mL [1] is reported as 9.1%, the inhibition at 1500 g/ha (Medicago sativa [2]) is reported as 16.5% and the inhibition at 1500 g/ha (Digitaria sanguinalis [3]) is reported as 5.1%. For the same compound, the inhibition at 1500 g/ha (Brassica napus [4]) was 30.8%, the inhibition at 50 µg/mL (Fusarium graminearum) was 36.7% and the inhibition at 1500 g/ha (Brassica napus [5]) was 0%. For the same compound, the inhibition at 50 µg/mL (Mycosphaerella arachidis) was 12.5%, the inhibition at 50 µg/mL (Alternaria solani) was 3.6% and the inhibition at 1500 g/ha (Digitaria sanguinalis [6]) was 0%. For the same compound, the inhibition at 1500 g/ha (Amaranthus retroflexus [7]) was 8.4%, the Activity (Tobacco mosaic virus) was 8% and the inhibition at 1500 g/ha (Amaranthus retroflexus [8]) was 28.8%. The inhibition at 1500 g/ha (Medicago sativa [9]) was 31.1%, the inhibition at 50 µg/mL (Cladosporium cucumerinum) was 13.2% and the Activity (Cucumis sativus) was 14.4%.

CCC/C(NCc1ccoc1)=C(\C#N)C(=O)OCCOCC was tested, and the inhibition at 50 µg/mL [1] was 31.8%, the inhibition at 1500 g/ha (Medicago sativa [2]) was 4.5% and the inhibition at 1500 g/ha (Digitaria sanguinalis [3]) was 0%. It also gave an inhibition at 1500 g/ha (Brassica napus [4]) of 25.2%, an inhibition at 50 µg/mL (Fusarium graminearum) of 16.7% and an inhibition at 1500 g/ha (Brassica napus [5]) of 0%. For the same compound, the inhibition at 50 µg/mL (Mycosphaerella arachidis) was 12.5%, the inhibition at 50 µg/mL (Alternaria solani) was 25% and the inhibition at 1500 g/ha (Digitaria sanguinalis [6]) was 35.7%. For the same compound, the inhibition at 1500 g/ha (Amaranthus retroflexus [7]) was 0%, the Activity (Tobacco mosaic virus) was 0% and the inhibition at 1500 g/ha (Amaranthus retroflexus [8]) was 14.3%. The inhibition at 1500 g/ha (Medicago sativa [9]) was 31.1%, the inhibition at 50 µg/mL (Cladosporium cucumerinum) was 21.1% and the Activity (Cucumis sativus) was -6.6%.

CCOCCOC(=O)/C(C#N)=C(/NCc1ccc(Cl)nc1)SC showed an inhibition at 50 µg/mL [1] of 22.7%, an inhibition at 1500 g/ha (Medicago sativa [2]) of 1.5% and an inhibition at 1500 g/ha (Digitaria sanguinalis [3]) of 89.9%. For the same compound, the inhibition at 1500 g/ha (Brassica napus [4]) was 100%, the inhibition at 50 µg/mL (Fusarium graminearum) was 6.7% and the inhibition at 1500 g/ha (Brassica napus [5]) was 68.9%. It also gave an inhibition at 50 µg/mL (Mycosphaerella arachidis) of 21.4%, an inhibition at 50 µg/mL (Alternaria solani) of 7.1% and an inhibition at 1500 g/ha (Digitaria sanguinalis [6]) of 18.6%. It also gave an inhibition at 1500 g/ha (Amaranthus retroflexus [7]) of 13.7%, an Activity (Tobacco mosaic virus) of 18.3% and an inhibition at 1500 g/ha (Amaranthus retroflexus [8]) of 100%. It also gave an inhibition at 1500 g/ha (Medicago sativa [9]) of 41.3%, an inhibition at 50 µg/mL (Cladosporium cucumerinum) of 0% and an Activity (Cucumis sativus) of -3.6%.
